Data on two compounds can be found in ChEMBL document CHEMBL4041524, “Synthesis and Characterization of a Novel γ-Aminobutyric Acid Type A (GABAA) Receptor Ligand That Combines Outstanding Metabolic Stability, Pharmacokinetics, and Anxiolytic Efficacy” (J Med Chem, 2016).

The subject of one series is Rattus norvegicus. The experiment in a line: Toxicity in water-deprived Sprague-Dawley rat assessed as effect on water drinking time during nonpunished period at 20 mg/kg, po by Vogel conflict test. The conditions noted are these: in vivo. Format: organism-based. In short, it runs like this:
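Water-deprived male Sprague-Dawley rats (n = 6–8) drank during unpunished and punished periods, with licking suppressed by mild shock in punished periods. Compounds were given 30 min before testing. Analysis was ANOVA with Dunnett's test.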

For series [1], the target named is T1, GABA-A receptor; alpha-3/beta-3/gamma-2 (Homo sapiens, UniProt P18507+P28472+P34903).
T1 sequence (P18507 whole entry): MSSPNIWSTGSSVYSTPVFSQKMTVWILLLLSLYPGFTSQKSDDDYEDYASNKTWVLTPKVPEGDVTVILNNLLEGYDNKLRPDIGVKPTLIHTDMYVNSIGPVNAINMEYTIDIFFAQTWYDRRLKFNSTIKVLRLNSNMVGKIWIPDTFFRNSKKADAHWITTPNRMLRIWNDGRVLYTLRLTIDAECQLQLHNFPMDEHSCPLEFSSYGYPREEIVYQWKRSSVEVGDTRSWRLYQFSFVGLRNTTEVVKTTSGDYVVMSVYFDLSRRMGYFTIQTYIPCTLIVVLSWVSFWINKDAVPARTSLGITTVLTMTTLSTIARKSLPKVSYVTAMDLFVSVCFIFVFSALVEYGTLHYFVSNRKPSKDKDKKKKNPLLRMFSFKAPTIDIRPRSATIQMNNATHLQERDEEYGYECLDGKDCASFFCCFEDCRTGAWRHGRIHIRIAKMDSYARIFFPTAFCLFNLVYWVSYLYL
T1 sequence (P28472 whole entry): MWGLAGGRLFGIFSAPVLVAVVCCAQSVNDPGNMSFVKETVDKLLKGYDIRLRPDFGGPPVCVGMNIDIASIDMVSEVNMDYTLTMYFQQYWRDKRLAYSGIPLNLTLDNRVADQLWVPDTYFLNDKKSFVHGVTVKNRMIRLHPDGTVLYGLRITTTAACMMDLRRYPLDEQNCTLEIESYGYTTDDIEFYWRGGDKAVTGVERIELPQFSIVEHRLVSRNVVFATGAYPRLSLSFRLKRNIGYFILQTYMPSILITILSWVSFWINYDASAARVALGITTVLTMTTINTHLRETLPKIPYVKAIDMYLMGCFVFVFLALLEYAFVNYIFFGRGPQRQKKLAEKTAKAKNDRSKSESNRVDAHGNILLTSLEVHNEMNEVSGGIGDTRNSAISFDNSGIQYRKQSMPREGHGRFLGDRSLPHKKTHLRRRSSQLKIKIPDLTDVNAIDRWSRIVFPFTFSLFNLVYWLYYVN
T1 sequence (P34903 whole entry): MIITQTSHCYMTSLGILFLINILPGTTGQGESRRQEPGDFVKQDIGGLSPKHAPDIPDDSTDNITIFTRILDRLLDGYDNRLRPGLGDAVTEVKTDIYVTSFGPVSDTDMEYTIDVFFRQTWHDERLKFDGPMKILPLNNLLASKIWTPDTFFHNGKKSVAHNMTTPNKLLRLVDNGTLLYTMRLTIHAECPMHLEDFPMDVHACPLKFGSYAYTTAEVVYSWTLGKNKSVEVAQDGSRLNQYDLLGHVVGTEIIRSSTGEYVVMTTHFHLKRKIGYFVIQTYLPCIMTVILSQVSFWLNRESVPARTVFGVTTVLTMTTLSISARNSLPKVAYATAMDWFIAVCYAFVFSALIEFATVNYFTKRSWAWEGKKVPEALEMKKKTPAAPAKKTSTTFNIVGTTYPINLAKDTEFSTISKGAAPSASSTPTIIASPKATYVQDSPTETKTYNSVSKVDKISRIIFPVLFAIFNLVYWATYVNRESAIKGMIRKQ
Briefly: Binding affinity to human GABAA alpha3beta3gamma2 receptor expressed in HEK293 cells assessed as GABA-induced membrane potential change preincubated for 3 mins followed by addition of GABA measured after 3 mins by FLIPR assay. Format: cell-based. In short, it runs like this:
(§1)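 Stably transfected HEK293T cells expressing α1β3γ2 (n = 2) or α3β3γ2 (n = 1) GABAARs. Membrane potential was read as fluorescence changes on a FLIPR Tetra, and EC50 was derived.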

In series [2] the test system is Liver. The experiment in a line: Metabolic stability in human liver microsomes assessed as compound remaining at 4 uM measured after 30 mins in presence of NADPH by LC-MS/MS analysis. Type of series: ADME, microsome. Particulars: 0.5 h. In short, it runs like this:
(§2)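 Human, mouse or rat liver microsomes were incubated with compound at 4 μM final for 30 min at 37 °C (n = 1). Percent of parent remaining was quantified by LC-MS/MS.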
For orientation: Microsomes from liver hold many membrane-bound enzymes, among them those of drug oxidation.

In series [3] the test system is Liver. The experiment in a line: Metabolic stability in mouse liver microsomes assessed as compound remaining at 4 uM measured after 30 mins in presence of NADPH by LC-MS/MS analysis. Format: ADME, microsome. The conditions noted are these: 0.5 h. In short, it runs like this:
as §2

Series [4] has as its system Liver. Briefly: Metabolic stability in rat liver microsomes assessed as compound remaining at 4 uM measured after 30 mins in presence of NADPH by LC-MS/MS analysis. Type of series: ADME, microsome. Particulars: 0.5 h. In short, it runs like this: as §2
A short description of series [5]: Cytotoxicity against HEK293T cells assessed as viable cells measured after 18 hrs by CellTiter-Glo assay. Format: cell-based, HEK-293T. The conditions noted are these: human, read-out: LD50. In short, it runs like this:
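HEK293T cells were exposed to compound for 18 h (n = 4). Viable cells were quantified with CellTiter-Glo, and LD50 was derived.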

Series [6] concerns the target T2, GABA-A receptor; alpha-1/beta-3/gamma-2 (Homo sapiens, UniProt P14867+P18507+P28472).
T2 sequence (P14867 whole entry): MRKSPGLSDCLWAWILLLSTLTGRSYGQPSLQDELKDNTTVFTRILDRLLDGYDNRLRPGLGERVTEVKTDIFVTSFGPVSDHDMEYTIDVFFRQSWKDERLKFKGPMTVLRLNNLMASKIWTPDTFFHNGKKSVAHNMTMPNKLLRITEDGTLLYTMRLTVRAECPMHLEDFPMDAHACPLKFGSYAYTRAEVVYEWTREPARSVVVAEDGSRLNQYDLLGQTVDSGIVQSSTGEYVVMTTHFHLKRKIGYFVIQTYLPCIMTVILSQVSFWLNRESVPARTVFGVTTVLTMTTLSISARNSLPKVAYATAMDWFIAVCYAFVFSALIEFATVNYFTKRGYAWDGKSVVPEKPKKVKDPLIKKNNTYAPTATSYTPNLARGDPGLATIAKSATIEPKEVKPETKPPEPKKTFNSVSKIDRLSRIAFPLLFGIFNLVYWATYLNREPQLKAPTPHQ
T2 sequence (P18507 whole entry): T1 sequence (P18507 whole entry)
T2 sequence (P28472 whole entry): T1 sequence (P28472 whole entry)
The experiment in a line: Binding affinity to human GABAA alpha1beta3gamma2 receptor expressed in HEK293 cells assessed as GABA-induced membrane potential change preincubated for 3 mins followed by addition of GABA measured after 3 mins by FLIPR assay. Format: cell-based. In short, it runs like this:
as §1

Series [7] in a line: Total plasma concentration in Sprague-Dawley rat at 10 mg/kg, po measured after 60 mins by LC-MS/MS analysis. Format: ADME, organism-based. In short, it runs like this:
(§3)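 Sprague-Dawley rats (n = 3 per time point) were given 10 mg/kg p.o. Total plasma concentrations were taken at 15, 30, 60 and 120 min. Brain levels of the dosed ligand and of the carboxylic acid metabolite were taken at 60 or 120 min.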

Series [8] is described as follows: Drug uptake in Sprague-Dawley rat brain at 10 mg/kg, po measured after 60 mins by LC-MS/MS analysis. Type of series: ADME, organism-based. The conditions noted are these: read-out: Drug uptake. In short, it runs like this:
as §3

Series [9] deals with Mus musculus. The experiment in a line: Anxiolytic-like activity in Swiss Webster mouse marble burying model of anxiety assessed as suppression of marble burying activity at 10 mg/kg, ip administered 30 mins prior to test relative to vehicle-control. Type of series: functional, organism-based. In short, it runs like this: (§4)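 Male NIH Swiss Webster mice (n = 10) received vehicle or compound at 10 or 30 mg/kg i.p. 30 min before marble burying testing. Sedation-like behaviour was noted by observation. Analysis was ANOVA with Dunnett's test vs vehicle.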

Series [10] concerns Mus musculus. Briefly: Anxiolytic-like activity in Swiss Webster mouse marble burying model of anxiety assessed as suppression of marble burying activity at 30 mg/kg, ip administered 30 mins prior to test relative to vehicle-control. Format: functional, organism-based. In short, it runs like this:
as §4

Series [11] concerns Mus musculus. Briefly: Toxicity in Swiss Webster mouse assessed as sedation-like behavior at 30 mg/kg, ip measured after 30 mins. Particulars: in vivo, 0.5 h. Format: organism-based. In short, it runs like this:
as §4

Series [12] concerns Mus musculus. The experiment in a line: Toxicity in Swiss mouse assessed as change in motor coordination by measuring number of falls from the rotating rod at 10 mg/kg, ip administered 30 mins prior to testing measured for 2 mins by rotarod test relative to control. Format: organism-based. The conditions noted are these: in vivo. In short, it runs like this:
(§5)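 The same mice used for marble burying were placed on a rotarod at 4 r.p.m. for 2 min. No fall was scored success, one fall partial, and two falls failure.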
For orientation: In the rotarod test animals must keep their balance on a rotating rod.

In series [13] the test system is Mus musculus. Briefly: Toxicity in Swiss mouse assessed as change in motor coordination by measuring number of falls from the rotating rod at 30 mg/kg, ip administered 30 mins prior to testing measured for 2 mins by rotarod test relative to control. Type of series: organism-based. The conditions noted are these: in vivo. In short, it runs like this: as §5

pEC50: −log10 of the molar value. The source made the active and inactive calls. The calls are words filed in the database; no cut-off is given here. Bounds are passed on as bounds.

As for `CNC1=Nc2ccc(Cl)cc2C(c2ccccc2)=[N+]([O-])C1` [CHLORDIAZEPOXIDE], the Activity entry in the series with Rattus norvegicus is recorded as “Non-Toxic”.
As for `C#Cc1ccc2c(c1)C(c1ccccn1)=NCc1c(-c3nc(CC)no3)ncn1-2`, the pEC50 (as a rule, the EC50 on a negative log10 scale, so that one unit is a factor of ten) is 5.52 in series [1] and under 4.70 in [6]. Moreover, the figures for the Stability in the series on Liver [2], in the series with Liver [3] and with Liver [4] were 91%, 92% and 97%, respectively. The CC50 at 18 h in series [5] is over 100 µM. Besides, the values for the concentration at 1 h in series [7] and in series [8] were 1720 nM and 3090 nM, respectively. For the same compound, the result with Mus musculus [9] and in the series on Mus musculus [10] was Active. Further, the Activity result with Mus musculus [11], with Mus musculus [12] and in the series with Mus musculus [13] was “Toxic” in each case.
